Experimental data reported in ChEMBL document CHEMBL1152328, “Alstiphyllanines A-D, indole alkaloids from Alstonia macrophylla” (J Nat Prod, 2009).
In brackets after ≈: the same amount, converted by molar mass.

Experiments:
HeLa = experiment: Cytotoxicity against human HeLa cells; assay type: cell-based
Plasmodium falciparum = experiment: Antiplasmodial activity against Plasmodium falciparum 3D7 infected human erythrocytes by Giemsa staining; assay type: functional, organism-based
How it was run: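 Human malaria parasites were kept in culture, and the test samples were made up as DMSO stock solutions before assay.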

Aorta = experiment: Vasodilation activity in Wistar rat endothelium-intact thoracic aortic ring assessed as inhibition of phenylepinephrine-induced contraction at 30 uM; assay type: functional; parameters: scale not given: the % may be the effect or the level left

Compound | IC50 (HeLa) | IC50 (Plasmodium falciparum) | Activity (Aorta)
C/C=C1\C[N+]2([O-])[C@H]3C[C@@H]1[C@]1(C(=O)OC)[C@@H](OC(C)=O)[C@]4(C[C@@H]12)c1ccccc1N(C)[C@H]34 [ALSTIPHYLLANINE A] | > 25 µg/mL | 6.85 µg/mL (≈ 16.1 µM) | 70%
C/C=C1/C[N+]2(C)[C@@H]3C[C@@]45c6cc(OC)ccc6N(C)[C@]4(O3)[C@@H]2C[C@@H]1[C@@]5(COC(=O)c1ccc(OC)c(OC)c1)C(=O)OC (some centres not stated) [ALSTIPHYLLANINE B] | > 25 µg/mL | 0.34 µg/mL | 35%
C/C=C1/C[N+]2(C)[C@@H]3C[C@@]45c6cc(OC)ccc6N(C)[C@]4(O3)[C@@H]2C[C@@H]1[C@@]5(COC(=O)c1cc(OC)c(OC)c(OC)c1)C(=O)OC (some centres not stated) [ALSTIPHYLLANINE C] | > 25 µg/mL | 6.2 µg/mL | 40%
C/C=C1/CN2[C@@H]3C[C@@]45c6cc(OC)ccc6N(C)[C@]4(O3)[C@@H]2C[C@@H]1[C@@]5(COC(=O)c1cc(OC)c(OC)c(OC)c1)C(=O)OC [ALSTIPHYLLANINE D] | > 25 µg/mL | 2.75 µg/mL (≈ 4.53 µM) | 42%
